# From PubChem
# Shown are actives, neighbours in structure and some others; about 2.3% of the full set was active somewhere.
# PLC-gamma1 inh: PLC-gamma1 (human) inhibition, primary screen | P19174 | purified PLC-gamma1, fluorogenic substrate, fluorescence | inhibition, % at 12.2 µM | 370,000 compounds, 0.84% hits | AID 720700; in the data active means inhibition above about 9.5%
# Tb MetRS inh: Trypanosoma brucei MetRS inhibition; purified T. brucei MetRS, ATP depletion, Kinase-Glo luminescence; inhibition, % at 11.9 µM; 360,000 compounds, 0.4% hits;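 active means inhibition above a per-plate cutoff of the control wells' mean inhibition plus 3 SD, cut at about 5.5% in these data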;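 further: 0% = DMSO wells median and 100% = median of wells with control inhibitor compound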
#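 Dosing: 11.9 µM compound single dose, 0.9% DMSO; Assay system: purified T. brucei MetRS enzyme; Measured by: Kinase-Glo luciferase luminescence reporting remaining unconsumed ATP; Schedule: 15 min plus 2 h at 25 °C.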
# ADAM17 inh: inhibits human ADAM17; P78536; recombinant ADAM17, EDANS/DABCYL FRET peptide cleavage; inhibition, % at 6.95 µM; 370,000 compounds, 0.83% hits; AID 720648;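 active means inhibition above the mean of compounds lying between control limits plus 3 SD, set per campaign, cut at about 8.5% in these data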;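 further: 0% = DMSO-only wells as the low control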
# Target sequence (P78536 215-824 limits assumed): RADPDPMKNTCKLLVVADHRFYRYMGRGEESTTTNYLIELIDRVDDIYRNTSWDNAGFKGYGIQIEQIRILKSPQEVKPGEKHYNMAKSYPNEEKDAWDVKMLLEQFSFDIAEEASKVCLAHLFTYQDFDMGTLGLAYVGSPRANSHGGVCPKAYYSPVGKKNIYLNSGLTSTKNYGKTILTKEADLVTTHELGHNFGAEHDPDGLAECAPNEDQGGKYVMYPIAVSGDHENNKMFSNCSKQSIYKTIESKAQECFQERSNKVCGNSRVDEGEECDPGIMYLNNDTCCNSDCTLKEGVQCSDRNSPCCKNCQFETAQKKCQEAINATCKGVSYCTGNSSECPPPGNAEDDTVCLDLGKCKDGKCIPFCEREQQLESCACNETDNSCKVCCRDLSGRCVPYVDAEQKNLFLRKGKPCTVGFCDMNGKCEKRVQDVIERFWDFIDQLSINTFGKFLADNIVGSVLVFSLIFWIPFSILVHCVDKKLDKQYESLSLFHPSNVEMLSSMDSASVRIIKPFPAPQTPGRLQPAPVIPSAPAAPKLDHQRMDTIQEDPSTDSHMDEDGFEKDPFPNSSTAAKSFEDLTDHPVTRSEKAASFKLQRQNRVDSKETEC
# PLCb3 inh: PLC-beta3 (human) inhibition, primary screen. 370,000 compounds, 0.18% hits. Purified PLC-beta3, fluorogenic substrate, fluorescence. Q01970. AID 720704. inhibition, % at 12.2 µM;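 further: 0% = median of compound wells on plate and 100% = full blocker control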
# ADAM10 inh: inhibitors of human ADAM10. O14672. recombinant ADAM10, EDANS/DABCYL FRET peptide cleavage, 3 h. inhibition, % at 7 µM. 370,000 compounds, 0.62% hits. AID 720582;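 active means inhibition above a per-campaign cutoff equal to the mean of compounds falling between control-based bounds plus 3 SD, cut at about 20% in these data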;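 further: 0% = DMSO wells while the 100% control is not disclosed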
# PLCg1 ctr: inhibits human PLC-gamma1 in PLC-beta3 counter-screen | purified PLC-gamma1, fluorogenic substrate, fluorescence | AID 743258 | shares compounds with PLC-gamma1 inh | 3,300 compounds, 3.1% hits | inhibition, % at 12.3 µM; in the data active means inhibition above about 9.5%
# PLCb3 confirm: human PLC-beta3 inhibition, confirmation. shares compounds with PLC-gamma1 inh. purified PLC-beta3, fluorogenic substrate fluorescence. inhibition, % at 12.3 µM. 3,300 compounds, 1% hits. AID 743261
# * = called active by the depositor; nt = not tested or not shown. Unless noted, no stated cut-off is given here; in the data, active means inhibition above about 11%; inactive means the rest.
SMILES,PLC-gamma1 inh,Tb MetRS inh,ADAM17 inh,PLCb3 inh,ADAM10 inh,PLCg1 ctr,PLCb3 confirm
CC1=NN(c2ccc(N)cc2)C(=O)C1,-6,0,-4,-9,-2,nt,nt
Cc1ccc(NP(=O)(c2ccc(N(C)C)cc2NC(=O)c2cccs2)N2CCOCC2)cc1 (stereo unspecified),6,-1,4,14*,13,-25,-26
CN(CC(=O)N1CCN(Cc2ccccc2)CC1)S(=O)(=O)c1cccc2nsnc12,11*,0,3,10,5,-6,-3
CN(Cc1ccccc1)C(=O)OCc1cn(Cc2cccc(F)c2)nn1,0,nt,-2,-3,-3,nt,nt
COc1cc(OC)nc(Nc2nc(C(N)COCc3ccccc3)cs2)n1 (stereo unspecified),2,0,-4,-1,-16,nt,nt
COc1ccc(N/N=C(\C#N)C(=N)SCc2ccccc2)cc1,9.6*,0,4,2,8,6,2
O=C(Cn1ccc([N+](=O)[O-])n1)Nc1nccs1,9.6*,0,5,8,6,-2,3
O=C(Nc1ccccc1)C1CCN(C(=O)c2ccccc2)CC1,7,0,6,12*,14,-8,-4
CC1(C)CC(=O)C(N=Nc2cccc(F)c2C#N)=C(O)C1,2,-1,0,-5,-2,nt,nt
CCOc1cc(CN2CCN(c3cccc(C(F)(F)F)c3)CC2)ccc1O,9.7*,0,7,6,9,-2,3
Cc1cccc2sc(NNC(=O)c3cc(-c4cccs4)nc4ccccc34)nc12,-125,0,-135,-130,-412,nt,nt
CCOC(=O)N1CCN(S(=O)(=O)N2CCCC(C(=O)NCCc3ccc(OCC)c(OCC)c3)C2)CC1 (stereo unspecified),12*,0,-1,2,10,-4,-6
CC1=NN(c2ccccc2)C(=O)/C1=C/c1ccc[nH]1,3,1,7,5,8,nt,nt
Cc1ccc(COc2coc(CO)cc2=O)cc1,8,0,3,12*,8,-7,-3
Nc1cc(=O)[nH]c(SCC(=O)NC2CCCCCCC2)n1,9.6*,-1,-2,-3,-1,-10,-1
CCOC(=O)Cc1nnc(NC(=O)CCc2ccccc2)s1,11*,-1,-4,-4,-9,-1,-10
Clc1ccccc1OCCn1nnc2ccccc21,4,0,1,-3,1,nt,nt
Nn1cnnc1SCC(=O)N(C1CCCCC1)C1CCCCC1,11*,0,-1,6,11,-5,-1
COc1cccc(CNC(=O)c2cccc(S(=O)(=O)N3CCN(c4ccc(F)cc4)CC3)c2)c1,-2,0,5,-4,18,nt,nt
CCCCCCn1c(=O)n2n(c1=O)[C@@H]1CN(S(=O)(=O)c3ccc(C)cc3)C[C@]1(O)[C@@H](OC(=O)Nc1c(C)noc1C)C2,2,-1,0,5,9,nt,nt
CCN1C(=O)[C@@H]2[C@@H](c3ccc(-c4ccc(C(C)=O)cc4)cc3)N3CCC[C@@]3(C(=O)OC)[C@@H]2C1=O,-1,0,-2,-1,8,nt,nt
COc1ccc(N2C(=O)CC(Sc3n[nH]c(-c4ccccc4)n3)C2=O)cc1 (stereo unspecified),3,0,2,-4,2,nt,nt
O=c1cc([O-])[n+]2c3n1CCCN3CCC2,7,-1,5,12*,8,3,1
O=C(Nc1ccccc1)OCC1CCCO1 (stereo unspecified),-1,-1,-3,-8,-3,nt,nt
CCCCCCSc1ccc([C@H]2N[C@@](CC(C)C)(C(=O)OC)[C@H]3C(=O)N(CC)C(=O)[C@@H]23)cc1,16*,0,4,6,0,-1,1
O=C(O)CCNC(=O)c1ccc(Br)o1,12*,-1,6,6,10,-6,-4
COc1cccc(/C=N/Nc2nc3ccccc3[nH]2)c1OC,-29,2,2,-31,-9,nt,nt
CC(C)Cc1ccc(-c2cc3nc(NCCOc4ccccc4)ccn3n2)cc1,-15,0,-1,-20,-16,nt,nt
CN1CC(=O)N(CC(=O)Nc2cccc3ccccc23)C1=O,2,0,1,-4,-8,nt,nt
